# Assay results of several laboratories.
# Lines come from different studies, so protocols differ.
# Target: Mitogen-activated protein kinase kinase kinase 1 (MAP3K1, Homo sapiens, UniProt Q13233)
SMILES,assay,setting,quantity,value
Nc1ncnc2occ(-c3ccc(NC(=O)Nc4cc(C(F)(F)F)ccc4F)cc3)c12,"cell-free assay, inhibitor",20 µM,remaining signal,6.9%
CC(C)(C)c1nc2c(s1)c1nc(N)ncc1c1ccc(NS(=O)(=O)c3c(F)cccc3F)c(F)c12,"enzyme activity, inhibitor, radiometric",1 µM,remaining activity,90%
CN(C)C(=O)Cn1cc(-c2nc([C@@](C)(c3ccc(-c4cnc(N)nc4)cc3)C3CC3)no2)cn1,"cell-free assay, competition with immobilised ligand",1 µM,remaining binding,90%
Cn1c(=O)n(-c2ccc(C(C)(C)C#N)cc2)c2c3cc(-c4cnc5ccccc5c4)ccc3ncc21,"enzyme activity, inhibitor",10 µM,remaining activity,67%
COc1cc(/C=C/C(=O)CC(=O)/C=C/c2ccc(O)c(OC)c2)ccc1O,"enzyme activity, inhibitor",1 µM,activity vs control,89%
Oc1cccc(-c2nc(N3CCOCC3)c3oc4ncccc4c3n2)c1,"enzyme activity, inhibitor",10 µM,remaining activity,97%
CC(C)(O)[C@H]1CC[C@H](Nc2ccc3ncc(-c4cccc(C(F)(F)F)c4)n3n2)CC1,"enzyme activity, inhibitor",1 µM,remaining activity,99%
CC1CCCN1c1nccc(-c2cnn3ncccc23)n1 (stereo not shown),binding,1 µM,remaining binding,87%
FC(F)(F)Oc1cccc(-c2cnc3ccc(-c4ccncc4)nn23)c1,"enzyme activity, inhibitor, radiometric",1 µM,activity vs control,94%
Cc1sc(C(=O)NC2COC2)cc1-n1cc(NC(=O)Nc2c(F)cccc2Cl)cn1,"enzyme activity, inhibitor",10 µM,remaining activity,94.5%
Cc1ccc(C(=O)Nc2ccc(CN3CCN(C)CC3)c(C(F)(F)F)c2)cc1C#Cc1cnc2cccnn12,"enzyme activity, inhibitor",23.5 nM,remaining activity,82%
O=C(Nc1cnn(-c2csc(C(=O)NC3COC3)c2)c1)Nc1c(F)cccc1Cl,"enzyme activity, inhibitor",5 µM,remaining activity,98.7%
CS(=O)(=O)NCC[C@H](NC(=O)c1cncc2c1cnn2-c1ccc(F)cc1)c1ccnc(S(C)(=O)=O)c1,"cell-free assay, competition with immobilised ligand",1 µM,remaining binding,100%
CC(C)(C)c1nc(-c2cccc(NS(=O)(=O)c3c(F)cccc3F)c2F)c(-c2ccnc(N)n2)s1,"enzyme activity, inhibitor, radiometric",1 µM,remaining activity,84%
CN(C)C(=O)Cn1cc(-c2nc(C3(c4ccc(-c5cnc(N)nc5)cc4)CC3)no2)cn1,"cell-free assay, competition with immobilised ligand",1 µM,remaining binding,77%
COc1cc(Nc2cnc(C#N)c(O[C@H](C)CN(C)C)n2)ncc1-c1cnn(C)c1,"enzyme activity, inhibitor, radiometric",1 µM,remaining activity,92%
